Rce1 inh: yeast Rce1p protease inhibitors, primary screen, biochemical, fluorescence, cell-free homogeneous; CAAX prenyl protease 2 (Saccharomyces cerevisiae (strain ATCC 204508 / S288c)), Q03530; yeast membranes, quenched prenylated peptide cleavage fluorescence; AID 2563, 2010; calls only; 290,000 compounds, 0.27% hits;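 active means fall in fluorescence gain of 50% or more versus controls, with final raw signal at or below 3038400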;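 further: plate controls were neutral control wells for no effect and wells lacking membranes for full effect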
Target sequence (Q03530 whole entry, looked up): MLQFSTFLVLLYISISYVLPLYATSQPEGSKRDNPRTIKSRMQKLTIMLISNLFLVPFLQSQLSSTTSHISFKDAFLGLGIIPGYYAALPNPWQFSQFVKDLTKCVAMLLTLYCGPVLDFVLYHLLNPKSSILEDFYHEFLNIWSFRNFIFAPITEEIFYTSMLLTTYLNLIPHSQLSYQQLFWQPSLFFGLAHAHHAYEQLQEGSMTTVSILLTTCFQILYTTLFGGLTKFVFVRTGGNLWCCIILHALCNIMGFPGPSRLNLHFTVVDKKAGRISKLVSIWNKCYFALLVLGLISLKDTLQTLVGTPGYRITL
KLK5 inh: human KLK5 protease inhibitors, primary screen, biochemical, 1536-well | inhibition, % at 5 µM | Kallikrein-5 (Homo sapiens), Q9Y337 | AID 873, 2007 | 210,000 compounds, 0.59% hits | recombinant hK5, fluorogenic AMC substrate cleavage;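 active means inhibition of 40% or more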;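 further: 0% = enzyme controls without compound and 100% = no-enzyme blanks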
Target sequence (Q9Y337 67-293 limits assumed): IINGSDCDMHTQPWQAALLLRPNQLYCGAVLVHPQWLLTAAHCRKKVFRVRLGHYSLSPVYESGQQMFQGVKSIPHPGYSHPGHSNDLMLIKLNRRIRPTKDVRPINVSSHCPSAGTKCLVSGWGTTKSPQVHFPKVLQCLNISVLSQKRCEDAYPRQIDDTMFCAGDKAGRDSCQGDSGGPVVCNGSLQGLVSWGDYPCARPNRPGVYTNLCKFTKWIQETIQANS
FXIa inh 1536: human FXIa protease inhibitors, primary screen, biochemical, 1536-well. AID 798, 2007. purified FXIa, Boc-Glu-Ala-Arg-AMC fluorogenic substrate. 220,000 compounds, 0.14% hits. inhibition, % at 5 µM;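 active means inhibition of at least 40%; inactive means inhibition below 40%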;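 further: fluorescence of freed AMC excited at 355 nm; 0% = enzyme without compound and 100% = no enzyme blank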
CTSL1 counter: Fasciola hepatica cathepsin L1 inhibitors, primary screen, counter-screen for PFM18AAP inhibitor project, biochemical, QFRET, fluorogenic peptide substrate. 300,000 compounds, 0.49% hits. inhibition, % at 5.96 µM. recombinant F. hepatica cathepsin L1, Z-Leu-Arg-MCA fluorescence;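 active means inhibition above the mean of all tested compounds plus 3 SD, set per screening campaign, cut at about 17% in these data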;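 further: 0% = plate median of test compound wells and 100% = 1 µM Z-Phe-Ala-diazomethylketone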
FXIIa inh 1536: human FXIIa protease inhibitors, primary screen, biochemical, 1536-well; inhibition, % at 5 µM; purified FXIIa, Boc-QGR-AMC fluorogenic substrate, 2 h; 220,000 compounds, 0.3% hits; in the data active means inhibition above about 40%;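 further: 0% = enzyme with no compound and 100% = blank without enzyme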
thrombin 1536: human alpha-thrombin inhibitors, primary screen, counter-screen for coagulation protease inhibitor project, biochemical, 1536-well, fluorogenic AMC substrate; Prothrombin (Homo sapiens), P00734; AID 1046, 2008; Boc-VPR-AMC fluorogenic substrate cleavage; 220,000 compounds, 0.26% hits; inhibition, % at 5 µM;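 active means inhibition at or above 40%; inactive means inhibition below 40%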;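 further: 0% = enzyme with no compound and 100% = wells without enzyme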
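Material: Human alpha-thrombin protein | Buffer or medium: pH 7.5 Tris-saline with Tween 20 | Reagent: Boc-VPR-AMC substrate, 15 µM final | Schedule: Reaction at ambient temperature | Detection: AMC fluorescence at 355 nm excitation and 460 nm emission | Evaluation: Percent inhibition scaled between no-compound controls and no-enzyme blanks | Controls: no-compound enzyme wells and no-enzyme blanks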
Starred values were filed as active, the others as inactive. Compounds with a hit are over-represented: about 1.4% of the library has one in this group of screens.

What do the screens show for `CCOC(=O)c1[nH]c(C)c(C(=O)OCC(=O)N2CC(=O)Nc3ccccc32)c1C`?
Rce1 inh: inactive; KLK5 inh: 42*; FXIa inh 1536: 8; CTSL1 counter: 2; FXIIa inh 1536: 29; thrombin 1536: 8

Results for O=C1N=C(c2ccccc2)S/C1=C\c1cccs1 ?
Rce1 inh: inactive; KLK5 inh: 2; FXIa inh 1536: 35; CTSL1 counter: 2; FXIIa inh 1536: 36; thrombin 1536: 61*

How did Cc1[nH]c(=O)[nH]c(=O)c1S(=O)(=O)N1CCCC(C(=O)NCCC2=CCCCC2)C1 (stereo unspecified) do in these assays?
Rce1 inh: inactive; KLK5 inh: 1; FXIa inh 1536: 5; CTSL1 counter: 1; FXIIa inh 1536: 11; thrombin 1536: -7

Results for O=C(CNC(=O)c1ccccc1)NCC(=O)OCC(=O)c1ccc(F)cc1 ?
Rce1 inh: inactive; KLK5 inh: 80*; FXIa inh 1536: 20; CTSL1 counter: -7; FXIIa inh 1536: 31; thrombin 1536: 16

Results for O=C(NCCc1cccnc1)c1cc(COc2ccc(F)cc2F)on1 ?
Rce1 inh: inactive; CTSL1 counter: 4

How did COc1cccc(C2c3[nH]c4ccccc4c3CCN2C(=O)c2ccccc2F)c1OC (stereo unspecified) do in these assays?
Rce1 inh: inactive; CTSL1 counter: -6

What do the screens show for `COc1ccccc1N1CCN(C(=O)c2cc3ccccc3[nH]2)CC1`?
Rce1 inh: inactive; CTSL1 counter: 18*

How did CCOC(=O)C1C(C(=O)Nc2cccc(C(F)(F)F)c2)C1C(=O)NC(C)C (stereo unspecified) do in these assays?
Rce1 inh: inactive; KLK5 inh: 53*; FXIa inh 1536: 39; CTSL1 counter: -2; FXIIa inh 1536: 34; thrombin 1536: 19

What do the screens show for `O=C(CN(C(=O)CSc1nnc(COc2ccccc2)o1)c1ccc(F)cc1)NC1CCCC1`?
Rce1 inh: inactive; KLK5 inh: 2; FXIa inh 1536: -3; CTSL1 counter: 1; FXIIa inh 1536: -6; thrombin 1536: -2

What do the screens show for `CCCn1nnnc1NC(=O)COc1ccc(Cl)c(C)c1`?
Rce1 inh: inactive; KLK5 inh: -19; FXIa inh 1536: 31; CTSL1 counter: -2; FXIIa inh 1536: 15; thrombin 1536: -4

What do the screens show for `Cc1ccc(-c2nc(CS(=O)(=O)CC(=O)N3CCc4ccccc4C3)c(C)o2)cc1`?
Rce1 inh: inactive; KLK5 inh: -1; FXIa inh 1536: 36; CTSL1 counter: 0; FXIIa inh 1536: 51*; thrombin 1536: -8

How did C=CCOC(=O)C1=C(C)N=C2SCCC(=O)N2C1c1cccs1 (stereo unspecified) do in these assays?
Rce1 inh: inactive; KLK5 inh: 9; FXIa inh 1536: 8; CTSL1 counter: 3; FXIIa inh 1536: 71*; thrombin 1536: 4

How did O=C1C2CC=C(Cl)CC2C(=O)N1CCc1c[nH]c2ccccc12 (stereo unspecified) do in these assays?
Rce1 inh: inactive; KLK5 inh: 3; FXIa inh 1536: 3; CTSL1 counter: 5; FXIIa inh 1536: 1; thrombin 1536: 2

How did Cc1ccc2nc(SCC(=O)Nc3cccc(S(N)(=O)=O)c3)[nH]c2c1 do in these assays?
Rce1 inh: inactive; KLK5 inh: 93*; FXIa inh 1536: 2; CTSL1 counter: -4; FXIIa inh 1536: 9; thrombin 1536: 1

Results for Nc1c(-c2ccccc2)c(CSc2nc3ccccc3[nH]2)nn1-c1cccc(Cl)c1 ?
Rce1 inh: inactive; KLK5 inh: 24; FXIa inh 1536: 11; CTSL1 counter: -3; FXIIa inh 1536: 18; thrombin 1536: 21

How did COc1cc(NC(=O)c2cc3nc(C4CC4)cc(C(F)(F)F)n3n2)c(OC)cc1Cl do in these assays?
Rce1 inh: inactive; KLK5 inh: 4; FXIa inh 1536: 12; CTSL1 counter: 10; FXIIa inh 1536: 46*; thrombin 1536: 0

Results for CCCn1c(CN2CCN(C(=O)OCC)CC2)nc2cc(NC(=O)CC)ccc21 ?
Rce1 inh: inactive; CTSL1 counter: 6

What do the screens show for `Cc1cccc(/N=C/c2nc(-c3ccccc3Br)oc2O)n1`?
Rce1 inh: inactive; KLK5 inh: 1; FXIa inh 1536: 7; CTSL1 counter: 67*; FXIIa inh 1536: 11; thrombin 1536: -1

What do the screens show for `CCN(CC)c1ccc(/C=N/NS(=O)(=O)c2cccc([N+](=O)[O-])c2)cc1`?
Rce1 inh: inactive; KLK5 inh: -10; FXIa inh 1536: 28; CTSL1 counter: 6; FXIIa inh 1536: 52*; thrombin 1536: -14

Results for Cc1cc(C)n(-c2nnc(C)n2/N=C/c2ccco2)n1 ?
Rce1 inh: inactive; KLK5 inh: -4; FXIa inh 1536: 9; CTSL1 counter: 0; FXIIa inh 1536: 16; thrombin 1536: 1

How did Cc1ccc(NC(=O)c2cccc(C(=O)Nc3ccc(C)c(C)c3)n2)cc1C do in these assays?
Rce1 inh: inactive; CTSL1 counter: 2

How did O=Cc1ccc(OCc2nnsc2Cl)cc1 do in these assays?
Rce1 inh: inactive; KLK5 inh: -4; FXIa inh 1536: 1; CTSL1 counter: -1; FXIIa inh 1536: 9; thrombin 1536: -10

What do the screens show for `C=CCc1cccc(/C=N/NC(=O)CNc2cccc3ccccc23)c1O`?
Rce1 inh: inactive; KLK5 inh: -17; FXIa inh 1536: -7; CTSL1 counter: -2; FXIIa inh 1536: -2; thrombin 1536: -8

What do the screens show for `CCOc1ccc(S(=O)(=O)NCCC(=O)NCC(c2ccc(F)cc2)N2CCOCC2)cc1` (stereo unspecified)?
Rce1 inh: inactive; CTSL1 counter: 18*

Results for COc1ccccc1-c1ccc(Nc2ccc(C(=O)N3CCOCC3)cc2)nn1 ?
Rce1 inh: inactive; KLK5 inh: -8; FXIa inh 1536: -4; CTSL1 counter: 18*; FXIIa inh 1536: 3; thrombin 1536: -3

How did COc1ccccc1CNC(=O)COC(=O)COc1ccccc1Cc1ccccc1 do in these assays?
Rce1 inh: inactive; CTSL1 counter: 17*

What do the screens show for `CCCN(C(=O)C1CCN(S(=O)(=O)c2ccc(OC)c(OC)c2)CC1)C1CCS(=O)(=O)C1` (stereo unspecified)?
Rce1 inh: inactive; CTSL1 counter: -4

Source: PubChem (several laboratories)
